Screening data from PubChem BioAssay.
In the library only some 1.7% were active in any assay of this set; here they are far more common.
EBNA-1 inhibitor – blocks EBNA-1 binding to DNA. EBNA-1 DNA binding, fluorescence polarization. inhibition, % at 14.8 µM. hit rate 0.34% among 300,000. AID 1950; in the data active means inhibition above about 28%
Apaf-1 inh – human Apaf-1 inhibition; inhibition, % at 20 µM; hit rate 0.71% among 330,000; reconstituted apoptosome caspase-3 activity, DEVD-Rh110 fluorescence; active means inhibition of at least 40% at 20 µM;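 further: plate controls were DMSO wells for no effect and DEVD-CHO caspase inhibitor wells for full effect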
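detection = Rh110 fluorescence intensity | test system = biochemical Apaf-1 apoptosome reconstitution | also added = cytochrome c and DEVD-Rh110 substrate | schedule = 30 min plus 50 min, RT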
PREPL inhibitor – inhibitors of human prolyl oligopeptidase-like enzyme PREPL. Q4J6C6. recombinant PREPL, fluorescence polarization activity-based probe. inhibition, % at 5.96 µM. hit rate 0.68% among 320,000. AID 2751; in the data active means inhibition above about 43%;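 further: 0% = enzyme with DMSO and 100% = wells lacking enzyme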
UBC13 inh – blocks human UBC13 polyubiquitin chain formation. P61088. TR-FRET. inhibition, % at 20 µM. hit rate 0.47% among 330,000. AID 485273; in the data active means inhibition above about 45%, passing the limit was not always enough
Target sequence (P61088 whole entry, looked up): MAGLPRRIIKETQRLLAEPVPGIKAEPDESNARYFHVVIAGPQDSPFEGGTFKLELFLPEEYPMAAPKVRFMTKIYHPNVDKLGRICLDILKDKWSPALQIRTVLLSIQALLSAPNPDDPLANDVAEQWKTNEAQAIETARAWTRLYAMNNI
ZTA DNA inh – counter-screen for EBNA-1 inhibitors: inhibitors of Epstein-Barr virus ZTA. P03206. hit rate 0.15% among 320,000. inhibition, % at 11 µM. ZTA-DNA binding, fluorescence polarization; in the data active means inhibition above about 33%
Target sequence (P03206 whole entry, looked up): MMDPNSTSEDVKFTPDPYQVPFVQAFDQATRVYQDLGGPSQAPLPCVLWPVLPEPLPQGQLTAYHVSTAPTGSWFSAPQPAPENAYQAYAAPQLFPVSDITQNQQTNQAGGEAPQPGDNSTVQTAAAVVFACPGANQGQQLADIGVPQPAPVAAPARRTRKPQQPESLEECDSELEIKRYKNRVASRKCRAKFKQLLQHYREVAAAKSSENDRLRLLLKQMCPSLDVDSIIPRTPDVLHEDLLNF
Apaf-1 inh conf2 – confirmation of Apaf-1 inhibitors; shares compounds with Apaf-1 inh; reconstituted apoptosome, caspase-3 DEVD-Rh110 fluorescence; inhibition, % at 20 µM; hit rate 25% among 1,800;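 active means mean inhibition of at least 40% at 20 µM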;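 further: plate controls were DMSO wells for no effect and DEVD-CHO caspase inhibitor control wells for full effect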
Rh110 quench – counter-screen for Apaf-1 inhibitors: fluorescence interference; shares compounds with Apaf-1 inh; 1,800 tested, under 10 active; activation (fluorescence interference), % at 20 µM; Rh110 fluorescence interference, quenched caspase reaction;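 active means signal rise of 40% or more at 20 µM, treated as a fluorescence artifact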
Apaf1 inh interf – counter-screen for Apaf-1 inhibitors: fluorescence interference, dose response. IC50, µM. fluorescence interference counterscreen, Apaf-1 assay format. shares compounds with Apaf-1 inh. 460 tested, under 10 active; call rule not given here
The depositor's hits bear a star; / = not tested or not shown; ! = not active in a repeat.

SMILES | EBNA-1 inhibitor | Apaf-1 inh | PREPL inhibitor | UBC13 inh | ZTA DNA inh | Apaf-1 inh conf2 | Rh110 quench | others
CC(NC(=O)c1cc(-c2ccncc2)nc2ccc(Cl)cc12)C1CCCO1 (stereo not given) | 2.2 | 1.2 | 2.6 | -5.4 | 12.8 | / | /
CN(C)c1ccc(C(C(=O)NCC2CCCO2)N(C(=O)c2snc(C(N)=O)c2N)c2ccccc2)cc1 (stereo not given) | 16.8 | 6.8 | -7.8 | 14.0 | 21.3 | / | /
N#Cc1c(N2CCCC(O)C2)nc(N)c2c(N)nc3c(c12)CC(=O)N3C12CC3CC(CC(C3)C1)C2 (stereo not given) | 9.1 | 97.8* | 22.9 | -21.5 | -1.9 | 43.6* | 6.5 | Apaf1 inh interf=>100
NC(=O)c1ccc(Cn2c(C(=O)c3ccc(Cl)cc3)c3ccccc3[n+]2[O-])cc1 | 3.6 | 1.9 | 11.2 | 0.5 | -28.7 | / | /
CCN1CCN(C(=O)c2cn(CCOC)c(=O)c3c2c2ccccc2n3C)CC1 | -1.3 | -9.2 | -3.9 | 6.6 | 13.5 | / | /
CCCCCc1cc(=O)oc2c(C(CCN3CCCCC3)c3ccc4c(c3)OCO4)c(OC)cc(OC)c12 (stereo not given) | 4.6 | 65.9* | 8.9 | 13.2 | 7.4 | 38.9 | 18.4
CCCNC(=O)c1c(N)n(-c2ccc3c(c2)OCO3)c2nc3ccccc3nc12 | -3.0 | 27.4 | -0.5 | -12.3 | 2.1 | / | /
COc1cccc(OC)c1C(=O)Nc1cc(Cl)ccc1N1CCOCC1 | 7.2 | 10.3 | 16.7 | -6.5 | 3.5 | / | /
COc1cc(OC)cc(-c2sc3ccc(OC)cc3c2-c2ccc(OCCN3CCCCC3)cc2)c1 | / | 59.7* | / | / | / | -3.3 | 9.2
CC(C)=CCC1=C(OCC(=O)O)C(=O)c2ccccc2C1=O | 5.1 | 95.3* | 13.0 | -86.6 | 10.5 | 88.2* | -8.3 | Apaf1 inh interf=>100
O=C(CSc1ncnc2c1oc1ccccc12)Nc1nccs1 | -1.3 | -12.5 | -1.5 | -8.9 | -4.9 | / | /
Cc1nn(-c2ccccc2)c(C)c1CN(C)C(=O)c1ccc(S(=O)(=O)NCc2ccco2)cc1 | / | 48.9* | 20.7 | 0.9 | 4.6 | 13.7 | 2.3
FC(F)Oc1ccc(C2=Nn3c(nnc3-c3ccccc3Cl)SC2)cc1OCC1CC1 | / | 15.1 | 12.4 | -4.9 | / | / | /
Cc1ccc(S(=O)(=O)/N=C2\C(=O)c3ccccc3C([O-])=C2n2cc[n+](CCC(C)C)c2)cc1 | 4.9 | 57.1* | 18.4 | -97.5 | 9.6 | 68.1* | 2.9 | Apaf1 inh interf=>100
C/C(=N\NC(=O)CNc1cccc2ccccc12)c1ccccc1 | 2.8 | 83.5* | 22.2 | 0.9 | 21.6 | 15.1 | 8.1
CC(Oc1ccc(Br)cc1)C(=O)NCC(C)(C)N1CCOCC1 (stereo not given) | 0.1 | 47.4* | 14.1 | 7.0 | -13.1 | 34.0 | -1.5
CC1(C)CC(=O)c2c(-c3cccnc3)n[nH]c2C1 | 11.0 | 43.3* | 3.9 | 1.4 | -10.4 | 8.9 | 1.3
Cc1cc2nn(-c3ccc(Cl)cc3)nc2cc1N | 0.2 | 49.5* | 4.2 | -11.1 | 5.2 | 22.4 | 2.8
CCOC(=O)C1CCN(C(=O)c2ccc3c(c2)NC(=O)/C(=C\c2cccc(C)c2)S3)CC1 | -0.6 | 40.0* | -1.1 | -3.7 | 0.4 | 22.3 | 1.1
COc1ccc(Cc2cc(NCc3ccccc3)c3ncn(C(C)C)c3c2)cc1 | / | 34.8 | 35.2 | 23.2 | / | / | /
O=C(c1ccc(CS(=O)c2cccc(Cl)c2)o1)N1CCOCC1 (stereo not given) | 10.8 | -9.2 | 0.9 | 4.4 | 9.8 | / | /
CN1CCN(CCC(=O)N2c3ccccc3Sc3ccc(C(F)(F)F)cc32)CC1 | -4.1 | 3.8 | 1.4 | -1.9 | -8.2 | / | /
Cc1ccc(-n2c(CSc3nc(C)cc(C)n3)n[nH]c2=S)cc1 | -1.2 | 3.8 | 17.9 | 6.4 | -6.1 | / | /
CCOC(=O)C1CCN(C(=O)c2cccc(NS(=O)(=O)c3ccc(Br)cc3)c2)CC1 | / | 5.6 | 12.2 | 2.9 | -1.9 | / | /
Cn1cc(/C=C(\C#N)C(=O)Nc2ncc(Cc3ccc(Cl)cc3)s2)c2ccccc21 | -1.6 | 23.8 | 4.0 | -13.8 | 2.4 | / | /
SMILES | EBNA-1 inhibitor | Apaf-1 inh | PREPL inhibitor | UBC13 inh | ZTA DNA inh | Apaf-1 inh conf2 | Rh110 quench | others
O=C(NNC(=O)c1cccc2ccccc12)c1ccccc1O | 6.4 | 0.6 | 2.7 | 9.4 | -7.2 | / | /
Cc1cccc(NC(=O)CSCC(=O)N(C)Cc2ccc(Cl)c(Cl)c2)c1 | / | 62.6* | -4.1 | 27.5 | -3.3 | 45.9* | 12.2 | Apaf1 inh interf=>100
Nc1nnnn1/N=C/c1ccc(Br)cc1 | / | -9.2 | / | 2.1 | / | / | /
CCN(CC)C(=O)[C@H]1C[C@H](CC(=O)NCCCN(C)C)C(=O)N2CCc3c([nH]c4ccc(Cl)cc34)[C@]12C | / | 25.6 | / | / | / | / | /
Cc1ccc(S(=O)(=O)N2[C@@H](c3ccc(Cl)c(Cl)c3)C(C(=O)O)=C[C@H]2CC2CCCC2)cc1 | / | 16.3 | 4.7 | -29.2 | / | / | /
CNS(=O)(=O)c1cc2c3c(cccc3c1)C(=O)NC2=O | -7.8 | 0.4 | 27.9 | -29.3 | 2.0 | / | /
COc1ccc(C(CNC(=O)c2cccn2C)N2CCOCC2)cc1 (stereo not given) | / | 47.1* | 24.6 | -39.3 | 1.0 | 35.5 | -3.0
O=Cc1c(-c2ccc(F)cc2)nc2ccccn12 | -12.3 | 3.1 | 11.0 | -5.7 | -8.1 | / | /
Cc1cccc(NC(=O)c2sc3nc4c(c(-c5cccs5)c3c2N)CN(C)CC4)c1 | -3.3 | 49.9* | 40.7 | -57.4 | 7.3 | 23.8 | 13.3
Cc1cc(C)cc(-n2ccnc2SCC(=O)Nc2nccs2)c1 | 10.6 | 3.7 | -8.7 | -1.3 | -3.5 | / | /
Cc1ccnc2c1ccc1ccccc12 | 10.1 | 3.3 | -2.5 | 6.3 | 9.1 | / | /
Cc1ccc(NC2=C/C(=N/S(=O)(=O)c3cccs3)c3ccccc3C2=O)cc1 | -19.2 | 92.4* | 5.4 | -69.7 | -12.6 | 94.6* | 6.5 | Apaf1 inh interf=>100
COc1ccc(C(=O)/C=C/C(=O)N(CC(=O)NC2CCCCC2)CC2CCCO2)c(O)c1 (stereo not given) | -2.0 | 49.3* | 3.5 | 9.2 | -3.9 | 10.1 | 7.7
COc1ccc(NC(=O)CC2Nc3cccc4cccc(c34)NC2=O)cc1 (stereo not given) | -20.9 | 94.2* | 22.7 | -5.3 | -2.1 | 11.1 | 1.0
CCOC(=O)c1c(C)c2c(=O)[nH]cnc2n1-c1ccccc1 | 10.2 | 57.5* | -7.3 | 8.4 | -2.6 | 12.3 | -4.6
Cc1cc2cc(CNC(=O)c3ccc(S(=O)(=O)N(C)C)cc3)ccc2n1C | -7.8 | 45.4* | 7.4 | 5.8 | 7.5 | 8.8 | 7.7
CCc1ccc(NC(=O)C2CCCN(S(=O)(=O)c3cnc[nH]3)C2)cc1 (stereo not given) | 6.1 | 4.5 | -5.3 | 0.6 | 16.6 | / | /
CCC1C(=O)N=C(SCC(=O)Nc2nc3ccccc3s2)NC1=O (stereo not given) | -3.9 | 69.6* | -3.5 | 1.2 | -5.0 | 2.0 | 8.8
CCCCC(CC)CN1C(=O)/C(=C/c2ccncc2)SC1=S (stereo not given) | -0.2 | 41.9* | 9.6 | -12.8 | 15.0 | 17.2 | 9.7
COc1ccccc1N(/N=C1\Sc2ccccc2C1=O)C(C)=O | 2.5 | 82.6* | 17.8 | -28.0 | 6.2 | 72.7* | 3.8 | Apaf1 inh interf=>100
